The values below come from ChEMBL document CHEMBL4196023, “Cyclic peptide inhibitors of lysine-specific demethylase 1 with improved potency identified by alanine scanning mutagenesis” (Eur J Med Chem, 2018).

Molecules are shown by their SMILES. Activity calls are given as the source filed them. The calls are words filed in the database; no cut-off is given here. Positions of bridges follow the written chain, without caps; N, C: chain ends. Residues, ends and D or L forms follow the SMILES beside them. *: point of attachment. Decanoyl = CCCCCCCCCC(=O)*

In experiment [1] the target is Lysine-specific histone demethylase 1A (Homo sapiens) (UniProt O60341). Briefly: Inhibition of LSD1 in human K562 cells assessed as increase in H3K4me2 expression after 48 hrs by Western lot analysis.
The subject of experiment [2] is Calu-6. Briefly: Antiproliferative activity against human Calu6 cells after 72 hrs by MTS assay. The experiment is classed as functional, cell-based. The conditions noted are these: Calu-6, 72 h. (Tetrazolium dyes change colour on reduction, which living cells bring about.)
Experiment [3] concerns the target Lysine-specific histone demethylase 1A (Homo sapiens) (UniProt O60341). As to the kind of experiment: Inhibition of LSD1 in human NCI-H526 cells assessed as increase in H3K4me2 marks at promoter of IGFBP2 at 100 uM after 48 hrs by ChIP-qPCr method. The experiment is classed as cell-based. In a few lines: (§1)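 NCI-H526 small cell lung carcinoma cells treated 48 h at 100 µM alongside an untreated control. Cells formaldehyde cross-linked, nuclei sonicated and chromatin enzymatically digested. IP with H3K4me2 antibody (normal rabbit IgG as negative control) on protein G magnetic beads. Purified DNA quantified by TaqMan qPCR at promoter regions; fold change by comparative CT (Livak). SD from three qPCR wells.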

The test system of experiment [4] is K562. As to the kind of experiment: Antiproliferative activity against human K562 cells after 72 hrs by MTS assay. The following applies: K562, 72 h. The experiment is classed as functional, cell-based.
The next experiment relates to MCF7. Briefly: Antiproliferative activity against human MCF7 cells after 72 hrs by MTS assay. The experiment is classed as functional, cell-based. The following applies: MCF7, 72 h.
In experiment [5] the target is Lysine-specific histone demethylase 1A (Homo sapiens) (UniProt O60341). As to the kind of experiment: Inhibition of LSD1 in human NCI-H526 cells assessed as increase in H3K4me2 marks at promoter of FEZ1 at 100 uM after 48 hrs by ChIP-qPCr method. The experiment is classed as cell-based. In a few lines:
as §1

The target is the same in experiment [6]. As to the kind of experiment: Inhibition of LSD1 in human K562 cells assessed as increase in H3K4me2 expression at 10 uM after 48 hrs by Western lot analysis relative to control. The experiment is classed as cell-based.
Experiment [7] has as its system Calu-6. Briefly: Inhibition of cell proliferation in human Calu6 cells at 50 uM after 72 hrs by MTS assay relative to control. The experiment is classed as functional. The following applies: Calu-6, 72 h.
In experiment [8] the test system is K562. As to the kind of experiment: Antiproliferative activity against human K562 cells assessed as cell death at 50 uM after 72 hrs by MTS assay relative to control. The experiment is classed as functional.
Experiment [9] deals with Lysine-specific histone demethylase 1A (Homo sapiens) (UniProt O60341). Briefly: Inhibition of LSD1 in human Calu6 cells assessed as increase in H3K4me2 expression at 10 uM after 48 hrs by Western lot analysis relative to control. The experiment is classed as cell-based.

For orientation: inhibition means the change of the read-out against control, counted positive when it falls. For orientation: IC50 means the concentration that gives 50% inhibition. A higher IC50 goes with a need for much substance. Take `CCCCCCCCCC(=O)NCCCC[C@H](NC(=O)[C@H](C)NC(=O)[C@H](CC(C)C)NC(=O)[C@H](CCC(N)=O)NC(=O)[C@H](CCCCN)NC(=O)[C@H](CCCNC(=N)N)NC(=O)[C@@H]1CCCN1C(=O)[C@H](C)NC(=O)[C@H](CCCCN)NC(=O)CNC(=O)CNC(=O)[C@@H](NC(=O)[C@@H]1CCC(=O)NCCCC[C@H](NC(=O)[C@H](CCSC)NC(=O)[C@H](C)NC(=O)[C@H](CCCNC(=N)N)NC(=O)[C@H](C)N)C(=O)N[C@@H]([C@@H](C)O)C(=O)N[C@@H](C)C(=O)N[C@@H](CCCNC(=N)N)C(=O)N[C@@H](CCCCN)C(=O)N1)[C@@H](C)O)C(N)=O` (H-ARAMKTARKETGGKAPRKQLAK(Decanoyl)-NH2; lactam 5-10): the inhibition result in [1] is “Dose-dependent effect”. Besides, the IC50 in the experiment with Calu-6 [2] was determined as 40.2 µM; in the experiment with K562 [4] it was 95.1 µM; in the experiment on MCF7, 28.1 µM. The inhibition entry in experiment [3] and in experiment [5] was “Active” each time. Besides, in [6], the fold change (FC) was in the range of 2 to 17.

The molecule `N=C(NCCCNCCCCCCCNCCCNC(=N)NC(=N)NCCC(c1ccccc1)c1ccccc1)NC(=N)NCCC(c1ccccc1)c1ccccc1` displayed an inhibition at 50 µM with Calu-6 [7] of 83%. Also, the IC50 was 1.6 to 6.3 µM with Calu-6 [2], 4.3 µM in the experiment on K562 [4] and 2.5 to 5.1 µM in the experiment with MCF7. Besides, the Activity in the experiment on K562 [8] is 88%. In addition, in [6], the fold change (FC) was 2 to 17.

Regarding `CCCCCCCCCC(=O)NCCCC[C@H](NC(=O)[C@H](C)NC(=O)[C@H](CC(C)C)NC(=O)[C@H](CCC(N)=O)NC(=O)[C@H](CCCCN)NC(=O)[C@H](CCCNC(=N)N)NC(=O)[C@@H]1CCCN1C(=O)[C@H](C)NC(=O)[C@H](CCCCN)NC(=O)CNC(=O)CNC(=O)[C@@H](NC(=O)[C@@H]1CCC(=O)NCCCC[C@H](NC(=O)[C@H](CCSC)NC(=O)[C@@H](NC(=O)[C@H](CCCNC(=N)N)NC(=O)[C@H](C)N)[C@@H](C)O)C(=O)N[C@@H]([C@@H](C)O)C(=O)N[C@@H](C)C(=O)N[C@@H](CCCNC(=N)N)C(=O)N[C@@H](CCCCN)C(=O)N1)[C@@H](C)O)C(N)=O`, the figures for the IC50 in the experiment with Calu-6 [2] and in the experiment with MCF7 were 92.4 µM and 36.1 µM, respectively. Further, the inhibition result in experiment [3] and in experiment [5] was “Active” each time. Further, the outcome in experiment [9] was inactive. The fold change (FC) in experiment [6] worked out at 17.6.
